For one data set, the system named is Mus musculus. As to the kind of experiment: Compound was tested for analgesic activity in mice by phenylquinone writhing test at dose of 200 mg/kg, po. The format is functional. Summed up:
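Female mice received the drug orally in 1% acacia gum suspension (20 mL/kg) 1 h before i.p. 0.2 mL of 0.2% phenylquinone. Animals were caged individually and abdominal contractions counted over 20 min after injection; N = 4 mice per group; Dunnet's test.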

A short description of data set [1]: Compound was tested for lethal dose in mice after oral administration. The format is ADME, organism-based. The conditions noted are these: mouse, in vivo. Summed up:
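CD1 mice of both sexes given single oral dose of compound suspended in 1% acacia gum (20 mL/kg); LD50 calculated by probit method.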

Data set [2] relates to Rattus norvegicus. As to the kind of experiment: Compound was tested for antiinflammatory activity in rats adjuvant arthritis test after peroral administration of 50 mg/kg dose. The format is functional. The conditions noted are these: route oral.
In data set [3] the test system is Rattus norvegicus. As to the kind of experiment: Compound was tested for antiinflammatory activity in rats by carrageenam edema test after peroral administration of 200 mg/kg dose. In kind it is functional. The conditions noted are these: route oral. Summed up: (§1)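 CD-COBS rats, both sexes. The drug was given orally as a suspension in 1% acacia gum (10 mL/kg), then carrageenan foot edema was induced per Winter et al. Read-out was % inhibition of edema; N = 5 rats per group; Dunnet's test. "No significant effect" means inhibition below 15%.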

Data set [4] has as its system Rattus norvegicus. As to the kind of experiment: Compound was tested for antiinflammatory activity in rats by carrageenam induced pleurisy test at dose of 200 mg/kg, po. The format is functional. Summed up:
(§2)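 Rats were dosed orally (1% acacia gum suspension) at 48, 24 and 1 h before intrapleural carrageenan, per Di Rosa et al. Pleural exudate was assessed 6 h later as % reduction in volume and in leucocytes; N = 8 rats per group; Dunnet's test.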

The test system of data set [5] is Rattus norvegicus. As to the kind of experiment: Compound was tested for antiinflammatory activity in rats by carrageenam induced pleurisy test at dose of 200 mg/kg, po,% reduction in leucocytes. The format is functional. Put shortly: as §2
For data set [6], the system named is Rattus norvegicus. As to the kind of experiment: Compound was tested for antiinflammatory activity in rats by adjuvant arthritis test after peroral administration of 50 mg/kg dose; no significant effect. The format is functional, organism-based. Also noted: dose 50 mg/kg.
Data set [7] relates to Rattus norvegicus. As to the kind of experiment: Compound was tested for antiinflammatory activity in rat by adjuvant arthritis test after peroral administration of 50 mg/kg dose; no significant effect. In kind it is functional, organism-based. Also noted: dose 50 mg/kg.
For data set [8], the system named is Rattus norvegicus. As to the kind of experiment: Compound was tested for antiinflammatory activity in rat by carrageenam edema test after peroral administration of 200 mg/kg dose. In kind it is functional. The conditions noted are these: route oral. Summed up: as §1
For data set [9], the system named is Rattus norvegicus. As to the kind of experiment: Compound was tested for antiinflammatory activity in rats by adjuvant arthritis test after peroral administration of 50 mg/kg dose. The conditions noted are these: route oral. In kind it is functional.
In data set [10] the test system is Rattus norvegicus. As to the kind of experiment: Compound was tested for antiinflammatory activity in rats by carrageenam edema test after peroral administration of 200 mg/kg dose; no significant effect. In kind it is functional, organism-based. On the set-up: dose 200 mg/kg. Summed up:
as §1

In data set [11] the test system is Rattus norvegicus. As to the kind of experiment: Compound was tested for antiinflammatory activity in rat by adjuvant arthritis test after peroral administration of 50 mg/kg dose. The format is functional. The conditions noted are these: route oral.
Data set [12] has as its system Rattus norvegicus. As to the kind of experiment: Compound was tested for antiinflammatory activity in rat by carrageenam edema test after peroral administration of 200 mg/kg dose; no significant effect. In kind it is functional, organism-based. On the set-up: dose 200 mg/kg. Put shortly: as §1
Data set [13] has as its system Rattus norvegicus. As to the kind of experiment: Compound was tested for antiinflammatory activity in Rat by carrageenam edema test after peroral administration of 200 mg/kg dose. In kind it is functional. The conditions noted are these: route oral. Summed up: as §1

This is an account of results in ChEMBL document CHEMBL1121840, “Synthesis and antiinflammatory activity of 2,2'-diaminobiphenyl derivatives” (J Med Chem, 1981).

As a reminder, the inhibition in vivo is the drop in the measured response relative to a control, in per cent. As usually defined, the LD50 is the dose expected to kill half of the subjects tested. Higher therefore signals lower toxicity. For the compound `CCCCC1C(=O)N(c2ccccc2)N(c2ccccc2)C1=O` [PHENYLBUTAZONE], the inhibition in vivo at 200 mg/kg turned out to be 45% in the data set on Mus musculus and 42% in the data set on Rattus norvegicus [3]. The same compound gave a median lethal dose (LD50) in [1] of 650 mg/kg. Moreover, in the data set on Rattus norvegicus [2], the inhibition in vivo at 50 mg/kg is 66%. Also, the Reduction in the data set on Rattus norvegicus [4] was 43%; in the data set with Rattus norvegicus [5], 35%.
As for `CCNc1ccccc1-c1ccccc1NC(=O)Cc1ccc(O)cc1`, in the data set on Rattus norvegicus [6], the inhibition result is “No significant effect”. The same compound had an inhibition in vivo at 200 mg/kg in the data set with Rattus norvegicus [3] of 45%.
For `Nc1ccccc1-c1ccccc1NC(=O)Cc1ccc(O)cc1`, in that order: “No significant effect” and 37%.
With `CCN(CC)CCNc1ccccc1-c1ccccc1NC(=O)Cc1ccccc1`, in the data set with Rattus norvegicus [7], the inhibition entry is “No significant effect”. Further, in the data set with Rattus norvegicus [8], the inhibition in vivo at 200 mg/kg amounted to 17%.
Regarding `CCN(CC)CCCNc1ccccc1-c1ccccc1NC(=O)Cc1ccc([N+](=O)[O-])cc1`, the inhibition in vivo at 50 mg/kg in the data set with Rattus norvegicus [9] is 16%. In addition, in the data set with Rattus norvegicus [10], the inhibition result is “No significant effect”.
For `CN(C)CCNc1ccccc1-c1ccccc1NC(=O)Cc1ccc(N)cc1`, the inhibition result with Rattus norvegicus [6] is “No significant effect”. This compound also registered an inhibition in vivo at 200 mg/kg in the data set with Rattus norvegicus [3] of 16%.
For `CNc1ccccc1-c1ccccc1NC(=O)Cc1ccc(O)cc1`, in that order: “No significant effect” and 17%.
`CN(C)CCCNc1ccccc1-c1ccccc1NC(=O)Cc1ccc(Cl)cc1`: the inhibition in vivo at 50 mg/kg in the data set on Rattus norvegicus [9] came to 30%. Besides, the inhibition entry with Rattus norvegicus [10] is “No significant effect”.
For the compound `COc1ccc(CC(=O)Nc2ccccc2-c2ccccc2NCCN(C)C)cc1`, the inhibition entry in the data set with Rattus norvegicus [6] is “No significant effect”. In the data set on Rattus norvegicus [3], this compound had an inhibition in vivo at 200 mg/kg of 65%.
For `CNc1ccccc1-c1ccccc1NC(=O)Cc1ccc([N+](=O)[O-])cc1`, the inhibition in vivo at 50 mg/kg in the data set on Rattus norvegicus [9] is 16%. Moreover, the inhibition result in the data set with Rattus norvegicus [10] is “No significant effect”.
For `COc1ccc(CC(=O)Nc2ccccc2-c2ccccc2NCCCN(C)C)cc1`, the inhibition result with Rattus norvegicus [6] is “No significant effect”. The inhibition in vivo at 200 mg/kg with Rattus norvegicus [3] came out at 16%.
With `CC(=O)Oc1ccccc1C(=O)O` [ASPIRIN], the inhibition in vivo at 50 mg/kg in the data set on Rattus norvegicus [9] was determined as 32%. In the data set on Rattus norvegicus [3], this compound showed an inhibition in vivo at 200 mg/kg of 40%.
For the compound `CCCNc1ccccc1-c1ccccc1NC(=O)Cc1ccc(Cl)cc1`, the inhibition entry in the data set on Rattus norvegicus [6] was “No significant effect”. The same compound registered an inhibition in vivo at 200 mg/kg in the data set with Rattus norvegicus [3] of 33%.
With `CN(C)CCCNc1ccccc1-c1ccccc1NC(=O)Cc1ccc([N+](=O)[O-])cc1`, the inhibition in vivo at 50 mg/kg in the data set on Rattus norvegicus [11] came to 24%. Besides, the inhibition result in the data set with Rattus norvegicus [12] is “No significant effect”.
Turning to `CCN(CC)CCCNc1ccccc1-c1ccccc1NC(=O)Cc1ccc(Cl)cc1`, the inhibition in vivo at 50 mg/kg in the data set on Rattus norvegicus [9] came to 29%. Further, the inhibition result in the data set on Rattus norvegicus [10] was “No significant effect”.
For `CCN(CC)CCNc1ccccc1-c1ccccc1NC(=O)Cc1ccc(N)cc1`, the inhibition result with Rattus norvegicus [6] is “No significant effect”. This compound also came in with an inhibition in vivo at 200 mg/kg with Rattus norvegicus [3] of 33%.
Consider `CN(C)CCNc1ccccc1-c1ccccc1NC(=O)Cc1ccc([N+](=O)[O-])cc1`, for which the inhibition result in the data set with Rattus norvegicus [7] was “No significant effect”. In the data set on Rattus norvegicus [13], this compound showed an inhibition in vivo at 200 mg/kg of 54%.
Consider `CCNc1ccccc1-c1ccccc1NC(=O)Cc1ccccc1`, for which the inhibition entry in the data set with Rattus norvegicus [6] is “No significant effect”. In addition, the inhibition in vivo at 200 mg/kg in the data set on Rattus norvegicus [3] came to 30%.
`CNc1ccccc1-c1ccccc1NC(=O)Cc1ccc(OC)cc1`: the inhibition in vivo at 50 mg/kg in the data set with Rattus norvegicus [9] came to 22%. The compound also came in with an inhibition in vivo at 200 mg/kg in the data set on Rattus norvegicus [3] of 20%.
Turning to `CCN(CC)CCNc1ccccc1-c1ccccc1NC(=O)Cc1ccc([N+](=O)[O-])cc1`, the figures for the inhibition in vivo at 200 mg/kg in the data set with Mus musculus and with Rattus norvegicus [8] were 34% and 54%, respectively. This compound yielded an LD50 in [1] of 1130 mg/kg. In addition, the inhibition in vivo at 50 mg/kg in the data set on Rattus norvegicus [2] came to 33%. Moreover, the Reduction in the data set with Rattus norvegicus [4] is on record as 48%; in the data set on Rattus norvegicus [5], 35%.
